Bioassay records (PubChem)
FLuc act counter: affects firefly luciferase, flagging false hits in luciferase stimulation screens; 200,000 tested, under 10 active; ATPlite luciferase biochemical, luminescence, 10 min; 0 = ATP-free wells, 1 = DMSO control; activation factor at 10 µM; AID 1027; P08659;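 active = luciferase activation factor, scaled between plate controls, of at least 2 with compound at 10 µM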
Target sequence (P08659 whole entry, looked up): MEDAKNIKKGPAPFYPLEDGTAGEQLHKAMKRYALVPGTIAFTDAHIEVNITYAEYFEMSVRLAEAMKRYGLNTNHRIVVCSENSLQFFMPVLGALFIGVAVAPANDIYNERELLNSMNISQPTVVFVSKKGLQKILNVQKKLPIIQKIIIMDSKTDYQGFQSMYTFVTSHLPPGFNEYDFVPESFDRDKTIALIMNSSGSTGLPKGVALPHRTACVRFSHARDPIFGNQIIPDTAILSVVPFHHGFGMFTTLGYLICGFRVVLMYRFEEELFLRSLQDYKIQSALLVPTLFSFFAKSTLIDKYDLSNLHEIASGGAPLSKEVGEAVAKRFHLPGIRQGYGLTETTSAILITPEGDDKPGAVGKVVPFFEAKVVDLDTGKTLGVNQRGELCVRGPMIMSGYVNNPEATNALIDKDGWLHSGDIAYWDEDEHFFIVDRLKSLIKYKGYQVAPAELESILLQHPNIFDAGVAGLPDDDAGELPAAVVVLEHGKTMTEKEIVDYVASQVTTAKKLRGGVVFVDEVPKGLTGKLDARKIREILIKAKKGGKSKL
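Material: luciferase plus luciferin reagent, cell-free. Medium: PBS buffer for ATP. Also added: ATP substrate, dispensed from a 10.24 µM working solution in PBS. Doses: test compounds dosed from 2 mM stocks in 100% DMSO. Incubation: 10 min post-reagent at room temperature. Technique: light output (luminescence). Read-out basis: luminescence gain marking luciferase activators.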
FLuc inhib CS: counter-screen for luciferase assay inhibitors: firefly luciferase inhibition | AID 1006 | hit rate 1.5% among 200,000 | ATPLite firefly luciferase biochemical luminescence, 10 min | P08659 | inhibition, % at 10 µM;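 active = inhibition above about 50% when tested at 10 µM, limit read from the data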
C8 TRAIL sens: caspase-8 TRAIL sensitization. inhibition (viability loss, TRAIL sensitization), % at 10 µM. hit rate 1% among 360,000. NB7+C8 cells + TRAIL, ATPlite viability luminescence;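 active = compounds causing at least 50% loss of cell viability in the single-dose screen, relative to plate controls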
PPC-1+TRAIL kill: PPC-1 cancer cell killing with TRAIL present | PPC-1 cells + TRAIL, ATPLite viability luminescence | cell killing (% activity), % at 4 µM or 5 µM | hit rate 0.41% among 220,000 | AID 1443;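 active = cell killing above 50% in the first pass at 4 µM, then a duplicate retest at 5 µM averaging 50% or more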;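 also: plate controls were cells with TRAIL plus DMSO for no effect and medium-only wells lacking cells for full effect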
HSP90 refold inh: blocks HSP90-mediated luciferase refolding in reticulocyte lysate; Rabbit reticulocyte lysate, luciferase refolding luminescence, 3 h; inhibition, % at 5.6 µM; hit rate 0.91% among 290,000;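 active = inhibition above the screen-wide mean plus 3 SD, computed separately per campaign, cut at about 16% in these data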;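 also: 0% = DMSO wells and 100% = 60 µM geldanamycin wells; inhibitors lower the luminescence because luciferase stays unfolded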
HSP90 inh confirm: HSP90 inhibition, confirmation assay | shares compounds with HSP90 refold inh | rabbit reticulocyte lysate, luciferase refolding luminescence, 3 h | inhibition, % at 5.9 µM | hit rate 64% among 2,300; in the data active = inhibition above about 18%;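 also: 0% = vehicle wells and 100% = reference inhibitor wells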
luciferase ctr: firefly luciferase inhibition, HSP90 counter-screen | shares compounds with HSP90 refold inh | purified native firefly luciferase, luminescence | inhibition, % at 5.9 µM | hit rate 48% among 2,300 | AID 1847;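 active = inhibition above the mean inhibition of all tested sample wells plus 3 SD, cut at about 10% in these data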;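 also: 0% = DMSO with luciferase and 100% = wells lacking luciferase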
* marks the source's active call; other numbers are inactive results; x = no result given. Sampled rows, rich in hits. Any-hit rate of the full collection: about 2%.

SMILES	FLuc act counter	FLuc inhib CS	C8 TRAIL sens	PPC-1+TRAIL kill	HSP90 refold inh	HSP90 inh confirm	luciferase ctr
CC(C)CNC(=O)c1cc(-c2ccc3c(c2)OCO3)on1	x	x	21	x	31*	38*	24*
CC(C)CC(N)c1csc(NC(=O)Nc2ccccc2Cc2ccccc2)n1 (stereo unspecified)	x	x	24	x	x	x	x
COc1cc(C2C3=C(CC(C)(C)CC3=O)N(C)C3=C2C(=O)CC(C)(C)C3)cc(Br)c1O	x	x	-1	x	0	x	x
Cc1cccc(NC(=O)c2cc3ccccc3oc2=O)c1	x	x	28	x	20*	33*	13*
COc1cccc(N(C(=O)c2snc(C(N)=O)c2N)C(C(=O)NCC2CCCO2)c2cccs2)c1 (stereo unspecified)	x	x	-4	x	-3	x	x
COc1ccc(C(=O)Nn2c(SCC(=O)c3ccc(Cl)cc3)nc3ccccc3c2=O)cc1	0.9	10	14	41	77*	53*	46*
Cc1cccnc1C1=NOC(Cc2ccccc2)C(=O)N1Cc1ccccc1F (stereo unspecified)	x	x	2	x	x	x	x
Oc1ccc(Cl)cc1CNc1cccc2cccnc12	x	x	26	x	27*	3	-4
Cc1cc(OC(C)C(=O)NC(Cc2c[nH]c3ccc(O)cc23)C(=O)O)c2c(C)c(C)c(=O)oc2c1 (stereo unspecified)	x	x	1	x	-7	x	x
CCCNC(=O)N[C@H]1C=C[C@H](CC(=O)NC2CCCCC2)O[C@@H]1CO	x	x	-7	x	x	x	x
CC1Cc2cc(/C(O)=C3/C(=O)C(=O)N(Cc4ccco4)C3c3cccs3)ccc2O1 (stereo unspecified)	1.1	-7	-7	34	36*	1	1
COc1ccc(-c2csc(NC(=S)NC(=O)/C=C/c3ccc(C(C)C)cc3)n2)cc1OC	x	x	-5	x	19*	13	0
C[C@@H](NC(=O)c1ncn2c1c(=O)[nH]c1cccnc12)c1ccccc1	x	x	-7	x	x	x	x
CCOC(=O)c1csc(NC(=O)c2cc3ccccc3o2)n1	x	x	25	10	58*	88*	-29
O=C(N/N=C/c1ccc(O)cc1)c1ccc(NC(=O)c2ccccc2Br)cc1	1	-3	11	9	20*	1	-5
COc1cccc(C(=O)Nc2ccccc2NC(=O)c2cccc(OC)c2)c1	x	x	-13	x	-6	x	x
COc1ccccc1NC(=O)CCCC(=O)OCC(=O)c1ccc(F)cc1	x	x	0	x	-1	x	x
O=C(N/N=C/C(Cl)=C\c1ccccc1)c1ccco1	x	x	16	4	-3	x	x
CCOc1ccc(N2C(=O)CC(NCCNc3ccc([N+](=O)[O-])cn3)C2=O)cc1 (stereo unspecified)	1.1	-9	-3	-4	24*	-8	-10
COc1ccc(C(=O)/C=C/Nc2cc(C)ccn2)cc1	x	x	61*	35	31*	68*	55*
COc1ccccc1/C=C/C=N/Nc1cccc(C(=O)O)c1	x	x	1	x	57*	64*	49*
O=C(c1ccco1)N1CCN(C2CN(Cc3cn(Cc4ccccc4C(F)(F)F)nn3)S(=O)(=O)C2)CC1 (stereo unspecified)	x	x	-9	x	x	x	x
Clc1ccc(Br)c(-c2nc3ccccc3[nH]2)c1	x	x	-4	x	x	x	x
COc1ccc(/C=N/Nc2nc3ccccc3[nH]2)c(OC)c1OC	x	x	12	21	27*	54*	62*
COC(=O)c1sc(-c2ccc(Cl)cc2)cc1N	x	x	11	10	1	x	x
SMILES	FLuc act counter	FLuc inhib CS	C8 TRAIL sens	PPC-1+TRAIL kill	HSP90 refold inh	HSP90 inh confirm	luciferase ctr
C#CCOCCOCCOCCNc1nc(N2CCN(C(=O)[C@H](Cc3cc4ccccc4[nH]3)n3cc([C@@H](N)C(C)CC)nn3)CC2)nc(N2CCN(C(=O)[C@H](Cc3cc4ccccc4[nH]3)n3cc([C@@H](N)Cc4ccc(O)cc4)nn3)CC2)n1 (stereo partly specified)	1.1	-9	x	20	21*	27*	-8
Clc1nc(NC2CCCCC2)c2cn[nH]c2n1	x	x	5	x	x	x	x
CC(=O)N1CCN(c2ccc(NC(=O)c3ccc4c(c3)OCCO4)cc2)CC1	0.9	6	-6	-11	-3	x	x
CCCCC1CCC(C(=O)N(CC(C)C)c2c(N)n(CCCC)c(=O)[nH]c2=O)CC1 (stereo unspecified)	x	x	23	x	x	x	x
O=S(=O)(NC1c2cccc3cccc(c23)C1Sc1ncccn1)c1ccccc1 (stereo unspecified)	1	-3	-1	-8	-2	x	x
CCOC(=O)c1sc(N)c(C#N)c1CSc1nc2ccc(C)cc2[nH]1	1	0	-11	17	18*	0	-5
CC1(C(=O)Nc2ccc(Cl)cc2)Cc2c(-c3ccc4c(c3)OCO4)ccnc2O1 (stereo unspecified)	x	x	14	x	x	x	x
Cc1csc(SCC(=O)c2cc(C)n(Cc3cccs3)c2C)n1	0.1	89*	79*	30	65*	85*	81*
O=c1nc(N/N=C/c2c[nH]c3ccccc23)cn[nH]1	x	x	7	27	27*	30*	14*
Cc1nc(NC(=O)c2ccccc2)sc1-c1csc(NCc2ccccc2)n1	1.1	-8	1	7	60*	24*	-14
Cc1nn(-c2ccccc2)c2sc(-c3n[nH]c(=S)o3)cc12	1.1	-6	-29	-8	19*	-14	-12
Cc1ccc(C(=O)/C=C/c2ccc(Br)cc2)o1	0.7	35	20	4	0	x	x
O=c1nc(N/N=C/C=C/c2ccccc2)cn[nH]1	x	x	13	5	23*	78*	65*
COCCn1c(C)cc(C(=O)Cn2nc(C(=O)O)c3ccccc3c2=O)c1C	0.1	91*	64*	17	67*	75*	1
COC(=O)c1c(NC(=O)COC(=O)CCc2ccc(S(=O)(=O)N3CCOCC3)cc2)sc2c1CCC2	1	-3	-2	19	-2	x	x
O=C(O)c1ccc(COc2ccc3ccccc3c2)o1	x	x	-7	8	67*	75*	30*
COc1ccc(C2=C(c3ccccc3)OC(OC)c3cc(F)ccc32)cn1 (stereo unspecified)	x	x	-10	x	x	x	x
O=C(NC1(C(F)(F)F)NC(=O)N(c2ccc(F)cc2)C1=O)c1cccs1 (stereo unspecified)	1	-2	-5	0	-6	x	x
CCOC(=O)C1CCCN(c2nc3ccccc3nc2NS(=O)(=O)c2ccc(C)cc2)C1 (stereo unspecified)	x	x	-1	x	x	x	x
Cn1cccc1C(=O)NC1CCCCC1	x	x	11	x	x	x	x
Nc1sc2c(c1C(=O)c1ccccc1)CCCC2	1	-5	1	24	31*	11	1
COc1ccc2nc(NC(=O)c3ccoc3C)sc2c1	0.5	51*	39	9	22*	41*	30*
CCOc1ccc(-c2cc(C(=O)N/N=C(\C)c3cccnc3)c3ccccc3n2)cc1	x	x	68*	x	28*	3	-23
CCCNC(=O)C1(C)CCN(Cc2ccc(-n3ccnc3)cc2)C1 (stereo unspecified)	x	x	-6	x	x	x	x
Cc1cccc(NC(=O)c2ccc3c(c2)OCCO3)c1C	x	x	15	x	4	x	x
COc1cccc(NC(=O)c2sc(NC(=O)c3ccncc3)nc2C)c1	x	x	5	-11	79*	80*	41*
